From ChEMBL document CHEMBL1145564, “Discovery of N-[(3R,5R)-1-azabicyclo[3.2.1]oct-3-yl]furo[2,3-c]pyridine-5-carboxamide as an agonist of the alpha7 nicotinic acetylcholine receptor: in vitro and in vivo activity” (Bioorg Med Chem Lett, 2008)

Columns and labels:
[1] = biological target: Neuronal acetylcholine receptor subunit alpha-7 (Rattus norvegicus, UniProt Q05941); assay: Displacement of [3H]MLA from alpha-7 nACh receptor in rat brain; type: tissue-based
Outline: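 Rat brain homogenate binding with [3H]MLA; individual Ki values, mean ± SEM reported when more than 3 measurements.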

[2] = Metabolic stability in rat liver microsomes assessed as hepatic extraction ratio after 30 mins; type: ADME, Microsome
Outline: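 Rat liver microsome incubation; stability reported as fraction of compound remaining after 30 min relative to t0 concentration.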

[3] = biological target: Neuronal acetylcholine receptor subunit alpha-7 (Homo sapiens, UniProt P36544); assay: Agonist activity at alpha7-5HT3 chimera expressed in human SH-EP1 cells by FLIPR assay; type: functional, cell-based
[4] = Apparent permeability from apical to basolateral side in dog MDCK cells; type: ADME, cell-based, Canis lupus familiaris
Outline: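 MDCK monolayer permeability measured apical to basolateral, expressed as Papp (x10^-6 cm/s).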

[5] = biological target: T1, Muscarinic acetylcholine receptor M2 (Homo sapiens) (UniProt P08172); assay: Displacement of [3H]AF-DX384 from human muscarinic M2 receptor expressed in CHO cells at 10 uM; type: cell-based
T1 sequence (whole entry): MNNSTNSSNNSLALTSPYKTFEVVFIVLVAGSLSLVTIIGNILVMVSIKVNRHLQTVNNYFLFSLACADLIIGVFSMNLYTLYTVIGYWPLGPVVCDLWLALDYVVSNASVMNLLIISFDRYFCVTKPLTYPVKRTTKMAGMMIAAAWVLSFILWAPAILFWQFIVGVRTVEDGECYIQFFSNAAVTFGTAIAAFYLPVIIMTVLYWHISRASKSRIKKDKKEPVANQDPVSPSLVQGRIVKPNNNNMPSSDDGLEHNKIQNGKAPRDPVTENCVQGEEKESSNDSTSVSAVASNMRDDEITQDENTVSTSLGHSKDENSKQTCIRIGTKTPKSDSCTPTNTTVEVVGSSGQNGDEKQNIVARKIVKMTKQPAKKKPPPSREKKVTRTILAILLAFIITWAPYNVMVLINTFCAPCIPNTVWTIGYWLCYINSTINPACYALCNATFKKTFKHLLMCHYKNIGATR
Outline: (§1)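 Human muscarinic receptors in transfected CHO cells; radioligands [3H]pirenzepine (M1), [3H]AF-DX 384 (M2), [3H]DAMP (M3); percent block at 10 µM.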

[6] = Ratio of drug level in brain to plasma in mouse at 10 mg/kg after 60 min; type: ADME, organism-based; parameters: dose 10 mg/kg
Outline: (§2)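 Mouse brain uptake: brain and plasma concentrations after a 10 mg/kg dose, ratio taken at 5 and 60 min.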

[7] = Half life in Sprague-Dawley rat at 5 mg/kg, po; type: ADME, organism-based; parameters: dose 5 mg/kg, route oral; conditions: in vivo
Outline: (§3)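 Sprague-Dawley rats given a single 5.0 mg/kg oral dose; pharmacokinetic parameters derived from plasma.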

[8] = biological target: T2, Muscarinic acetylcholine receptor M1 (Homo sapiens) (UniProt P11229); assay: Displacement of [3H]pirenzepine from human muscarinic M1 receptor expressed in CHO cells at 10 uM; type: cell-based; outline: as §1
T2 sequence (whole entry): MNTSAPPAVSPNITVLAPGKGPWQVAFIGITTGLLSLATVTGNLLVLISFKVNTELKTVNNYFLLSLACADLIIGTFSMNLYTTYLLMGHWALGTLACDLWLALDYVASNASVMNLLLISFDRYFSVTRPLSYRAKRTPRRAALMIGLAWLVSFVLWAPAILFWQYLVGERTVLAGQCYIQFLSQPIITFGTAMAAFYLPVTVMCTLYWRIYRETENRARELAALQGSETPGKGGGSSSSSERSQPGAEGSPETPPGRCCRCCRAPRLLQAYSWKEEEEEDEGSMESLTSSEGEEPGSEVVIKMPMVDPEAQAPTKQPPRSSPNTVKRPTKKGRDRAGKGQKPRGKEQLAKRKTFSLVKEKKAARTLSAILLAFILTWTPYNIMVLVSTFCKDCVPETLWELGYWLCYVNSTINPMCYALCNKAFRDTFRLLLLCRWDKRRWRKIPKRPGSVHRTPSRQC

[9] = tested on: Rattus norvegicus; assay: Reversal of amphetamine-induced auditory gating deficit in iv dosed rat auditory sensory gating model; conditions: read-out: MED
[10] = Clearance in Sprague-Dawley rat at 5 mg/kg, po; type: ADME, organism-based; parameters: dose 5 mg/kg, route oral; conditions: in vivo; outline: as §3
[11] = biological target: Neuronal acetylcholine receptor; alpha4/beta2 (Rattus norvegicus) (UniProt P09483+P12390); assay: Displacement of [3H][…] from alpha-4-beta-2 nACh receptor in rat brain at 1 uM; type: tissue-based
Outline: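 Rat brain homogenate binding using [3H][…]; percent block at 1 µM.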

[12] = Cmax in dog ECG model; type: ADME, organism-based, Canis lupus familiaris; conditions: in vivo
Outline: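 Acute dog ECG cardiovascular safety study; no-observable-adverse-effect dose set, with Cmax measured at that dose.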

[13] = biological target: Muscarinic acetylcholine receptor M3 (Homo sapiens) (UniProt P20309); assay: Displacement of [3H]DAMP from human muscarinic M3 receptor expressed in CHO cells at 10 uM; type: cell-based; outline: as §1
[14] = tested on: Rattus norvegicus; assay: Volume of distribution at steady state in Sprague-Dawley rat at 5 mg/kg, po; type: ADME, organism-based; parameters: dose 5 mg/kg, route oral; conditions: in vivo; outline: as §3
[15] = tested on: Plasma; assay: Fraction unbound in human plasma at 0.100 ug/mL; type: ADME, cell-free
Outline: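 Human plasma protein binding as fraction unbound, measured at drug concentration 0.100 µg/mL.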

[16] = Metabolic stability in human liver microsomes assessed as half life; type: ADME, Microsome
[17] = Ratio of drug level in brain to plasma in mouse at 10 mg/kg after 5 mins; type: ADME, organism-based; parameters: dose 10 mg/kg; outline: as §2
[18] = biological target: T3, 5-hydroxytryptamine receptor 3A (Rattus norvegicus, UniProt P35563); assay: Binding affinity to rat 5HT3 receptor
T3 sequence (P35563 whole entry): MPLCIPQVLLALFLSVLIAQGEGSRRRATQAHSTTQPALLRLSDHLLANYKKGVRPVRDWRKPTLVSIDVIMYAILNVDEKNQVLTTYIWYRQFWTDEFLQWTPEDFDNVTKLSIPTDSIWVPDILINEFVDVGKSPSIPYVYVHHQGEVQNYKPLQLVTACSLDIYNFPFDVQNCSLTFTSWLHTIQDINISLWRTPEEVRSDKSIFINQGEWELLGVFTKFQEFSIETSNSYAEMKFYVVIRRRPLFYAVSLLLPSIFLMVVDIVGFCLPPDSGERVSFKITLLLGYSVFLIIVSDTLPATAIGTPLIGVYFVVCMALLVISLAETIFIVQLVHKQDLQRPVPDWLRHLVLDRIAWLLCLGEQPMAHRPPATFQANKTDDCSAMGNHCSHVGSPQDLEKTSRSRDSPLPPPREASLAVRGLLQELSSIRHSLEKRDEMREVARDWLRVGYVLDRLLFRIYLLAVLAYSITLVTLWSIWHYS

Sequence of Neuronal acetylcholine receptor subunit alpha-7 (Rattus norvegicus, UniProt Q05941) (Q05941 whole entry): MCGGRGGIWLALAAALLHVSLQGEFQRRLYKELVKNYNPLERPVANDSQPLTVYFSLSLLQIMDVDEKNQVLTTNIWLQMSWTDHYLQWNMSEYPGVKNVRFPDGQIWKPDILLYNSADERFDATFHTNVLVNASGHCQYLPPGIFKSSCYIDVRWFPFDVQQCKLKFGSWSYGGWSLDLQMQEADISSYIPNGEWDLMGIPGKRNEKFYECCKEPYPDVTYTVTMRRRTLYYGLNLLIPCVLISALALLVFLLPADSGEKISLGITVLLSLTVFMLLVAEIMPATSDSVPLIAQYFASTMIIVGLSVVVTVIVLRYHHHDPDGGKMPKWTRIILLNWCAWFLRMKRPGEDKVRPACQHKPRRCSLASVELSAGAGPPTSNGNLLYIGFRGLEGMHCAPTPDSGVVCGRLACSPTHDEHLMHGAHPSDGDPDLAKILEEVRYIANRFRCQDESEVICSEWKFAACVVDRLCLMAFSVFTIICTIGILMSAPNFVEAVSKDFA
Sequence of Neuronal acetylcholine receptor subunit alpha-7 (Homo sapiens, UniProt P36544) (P36544 23-502 limits assumed): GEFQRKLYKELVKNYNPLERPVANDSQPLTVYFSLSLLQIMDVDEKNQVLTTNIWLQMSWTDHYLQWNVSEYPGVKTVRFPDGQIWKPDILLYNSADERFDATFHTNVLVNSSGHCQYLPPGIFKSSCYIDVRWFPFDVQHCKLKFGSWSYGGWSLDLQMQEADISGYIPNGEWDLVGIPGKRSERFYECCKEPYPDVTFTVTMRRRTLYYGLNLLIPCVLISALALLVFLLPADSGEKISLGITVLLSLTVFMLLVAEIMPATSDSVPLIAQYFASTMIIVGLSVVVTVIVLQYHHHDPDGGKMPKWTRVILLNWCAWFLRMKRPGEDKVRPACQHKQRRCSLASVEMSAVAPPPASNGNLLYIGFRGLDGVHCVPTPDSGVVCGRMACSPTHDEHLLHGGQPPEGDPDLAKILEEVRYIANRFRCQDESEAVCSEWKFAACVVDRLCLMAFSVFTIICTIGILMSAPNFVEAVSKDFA
Sequence of Muscarinic acetylcholine receptor M3 (Homo sapiens) (P20309 whole entry, looked up): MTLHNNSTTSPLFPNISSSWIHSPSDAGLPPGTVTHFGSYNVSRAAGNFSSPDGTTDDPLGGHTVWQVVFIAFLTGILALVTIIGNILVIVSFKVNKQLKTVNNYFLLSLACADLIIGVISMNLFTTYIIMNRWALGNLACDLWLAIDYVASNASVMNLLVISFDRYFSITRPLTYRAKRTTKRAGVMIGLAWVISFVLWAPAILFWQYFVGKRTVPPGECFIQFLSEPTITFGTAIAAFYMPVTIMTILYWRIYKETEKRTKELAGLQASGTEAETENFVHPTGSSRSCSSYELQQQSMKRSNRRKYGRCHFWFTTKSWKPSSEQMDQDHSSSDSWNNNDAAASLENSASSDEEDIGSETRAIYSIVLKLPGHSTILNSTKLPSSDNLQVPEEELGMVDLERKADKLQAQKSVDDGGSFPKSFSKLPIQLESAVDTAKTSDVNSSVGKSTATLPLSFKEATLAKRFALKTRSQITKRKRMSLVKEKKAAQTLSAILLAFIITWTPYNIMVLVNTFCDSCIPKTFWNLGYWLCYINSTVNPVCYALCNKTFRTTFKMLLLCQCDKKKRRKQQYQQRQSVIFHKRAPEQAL

Compound | Ki [1] [µM] | hepatic extraction ratio at 0.5 h [2] | EC50 [3] [µM] | Papp A→B [4] [nm/s] | Activity [5] [%] | Kp at 1 h [6] | half-life [7] [min] | Activity [8] [%] | minimal effective dose [9] [mg/kg] | CL/F [10] [L/h/kg] | Activity [11] [%] | Cmax [12] [µM] | Activity [13] [%] | Vdss [14] [L/kg] | fraction unbound [15] | half-life [16] [min] | Kp at 5 min [17] | Ki [18] [µM]
O=C(N[C@@H]1C[C@H]2CCN(C2)C1)c1cc2cccn2cn1 | 0.014 | 0.86 | 0.129 |  |  |  |  |  |  |  |  |  |  |  |  |  |  | 
O=C(N[C@H]1CN2CCC1CC2)c1cc2ccoc2cn1 [PHA-543613] | 0.009 |  |  | 340 | 23 | 1.5 | 36 | 16 | 0.24 | 1.98 | 13 | 3.8 | 33 | 1.8 | 0.83 | > 120 | 1.5 | 0.63
O=C(N[C@@H]1C[C@H]2CCN(C2)C1)c1ccc2ncsc2c1 | 0.021 | < 0.27 | 0.182 | 2 |  | 0.33 |  |  |  |  |  |  |  |  |  |  | 0.02 | 
O=C(N[C@@H]1C[C@H]2CCN(C2)C1)c1ccc2c(c1)OCCO2 | 0.029 | 0.74 | 0.43 |  |  |  |  |  |  |  |  |  |  |  |  |  |  | 
